We go through seven compounds from ChEMBL document CHEMBL1139359, “Novel chemotactic For-Met-Leu-Phe-OMe (fMLF-OMe) analogues based on met residue replacement by 4-amino-proline scaffold: synthesis and bioactivity” (2009).

The test system of assay [1] is Neutrophil. In words: Induction of chemotactic activity in human neutrophil assessed as chemotactic index at 1 nM. Format: functional. The method, boiled down:
(§1)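 Neutrophils from healthy donors were purified by dextran sedimentation, Ficoll-Paque centrifugation and hypotonic red-cell lysis, then held in KRPG pH 7.4. Peptide placed in lower well of a 48-well microchemotaxis chamber, diluted in KRPG with 1 mg/mL BSA, tested at 10^–13 to 10^–5 M. Migration into filter scored by leading-front method. C.I. = (test − buffer migration)/buffer migration. Mean of six experiments run in duplicate.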

Assay [2] deals with Neutrophil. Kind of assay: Induction of superoxide anion radicals production in human neutrophil at 10 uM. Format: functional. The method, boiled down:
(§2)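 Donor neutrophils (dextran/Ficoll/hypotonic lysis, KRPG pH 7.4) pretreated with 5 µg/mL cytochalasin B for 5 min. Peptide then added at 10^–10–5·10^–5 M at 37 °C in microplate reader. Cytochrome c reduction read as absorbance difference 550 vs 468 nm (absorptivity 18.5 mmol^–1 cm^–1). Expressed as net nmol O2− per 10^6 cells per 5 min, mean of six experiments in duplicate.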

Assay [3] deals with Neutrophil. Kind of assay: Induction of lysozyme release in human neutrophil at 1 uM. The class given is functional. A digest of the protocol:
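Cells at 3×10^6/well, in triplicate wells, preincubated with 5 µg/mL cytochalasin B at 37 °C for 15 min, then peptide (final 10^–10–5·10^–5 M) for 15 min. Plates spun 400g for 5 min. Supernatant lysozyme measured nephelometrically as rate of Micrococcus lysodeikticus cell-wall lysis at 465 nm. Expressed as net % of total content released by 0.1% Triton X-100. Mean of five experiments in duplicate.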

The test system of assay [4] is Neutrophil. Kind of assay: Inhibition of fMLF-OMe-induced superoxide anion radicals production in human neutrophil. Format: functional, cell-based.
Assay [5] concerns Neutrophil. In words: Inhibition of fMLF-OMe-induced chemotactic index in human neutrophil at 100 uM. Also on record: Activity: scale not given: the % may be the effect or the level left. The class given is functional. As to conditions: for inhibition at 100 µM: Homo sapiens, Neutrophil. The method, boiled down: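 Human neutrophils, chemotaxis toward 10 nM fMLF-OMe in microchemotaxis chamber, measured with increasing concentrations of test peptide. Inhibition scored on chemotactic index (test − buffer migration over buffer migration), with migration assessed by leading-front method.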

The test system of assay [6] is Neutrophil. In words: Inhibition of fMLF-OMe-induced lysozyme release in human neutrophil assessed as lysis of Micrococcus lysodeikticus cell wall by nephelometry. The class given is functional, cell-based.
The test system of assay [7] is Neutrophil. In words: Induction of chemotactic activity in human neutrophil at 0.1 nM. Format: functional. A digest of the protocol:
as §1

Assay [8] relates to Neutrophil. In words: Induction of superoxide anion radicals production in human neutrophil at 1 uM. The class given is functional. The method, boiled down:
as §2

Activity calls are given as the source filed them. No cut-off for these calls is given here.

In the case of `COC(=O)[C@H](Cc1ccccc1)NC(=O)[C@H](CC(C)C)NC(=O)[C@@H]1C[C@H](NC=O)CN1C(=O)OC(C)(C)C`, the Activity with Neutrophil [1] is 0.34; in the assay on Neutrophil [2], 2 nmol; in the assay with Neutrophil [3], 12%. In addition, the result with Neutrophil [4] was inactive.
In the case of `COC(=O)[C@H](Cc1ccccc1)NC(=O)[C@H](CC(C)C)NC(=O)[C@@H]1C[C@@H](NC=O)CN1C(=O)OC(C)(C)C`, the Activity was found to be 0.4 in the assay on Neutrophil [1], 1 nmol in the assay on Neutrophil [2], 13% with Neutrophil [3] and 73% in the assay on Neutrophil [5]. Also, the result in the assay with Neutrophil [4] was inactive.
Take `COC(=O)[C@H](Cc1ccccc1)NC(=O)[C@H](CC(C)C)NC(=O)[C@@H]1C[C@H](NC(=O)OC(C)(C)C)CN1C(=O)OC(C)(C)C`: the Activity with Neutrophil [1] came out at 0.4; in the assay on Neutrophil [2], 14.6 nmol; with Neutrophil [3] it was 12%. For the same compound, the inhibition at 100 µM in the assay with Neutrophil [5] was 60%. Moreover, the outcome in the assay with Neutrophil [6] was inactive.
`COC(=O)[C@H](Cc1ccccc1)NC(=O)[C@H](CC(C)C)NC(=O)[C@@H]1C[C@@H](NC=O)CN1C=O`: the results for the Activity in the assay with Neutrophil [7], in the assay with Neutrophil [8] and in the assay with Neutrophil [3] were 0.75, 5 nmol and 15%, respectively. Besides, the result in the assay with Neutrophil [6] was inactive.
For `COC(=O)[C@H](Cc1ccccc1)NC(=O)[C@H](CC(C)C)NC(=O)[C@@H]1C[C@H](NC=O)CN1C=O`, the Activity in the assay on Neutrophil [7] worked out at 0.7; with Neutrophil [2] (in the assay text read “1 uM” for “10 uM”), 4 nmol; in the assay with Neutrophil [3], 24%. The result in the assay with Neutrophil [6] was inactive.
In the case of `COC(=O)[C@H](Cc1ccccc1)NC(=O)[C@H](CC(C)C)NC(=O)[C@@H]1C[C@@H](NC(=O)OC(C)(C)C)CN1C(=O)OC(C)(C)C`, the Activity is 0.45 with Neutrophil [7], 2 nmol in the assay on Neutrophil [2] and 18% with Neutrophil [3]. Moreover, in the assay with Neutrophil [5], the inhibition at 100 µM amounted to 60%. Besides, in the assay on Neutrophil [6], the result was inactive.
With `COC(=O)[C@H](Cc1ccccc1)NC(=O)[C@H](CC(C)C)NC(=O)[C@H](CCSC)NC=O`, the Activity came to 1.1 in the assay on Neutrophil [1], 52 nmol in the assay with Neutrophil [8] and 60% in the assay with Neutrophil [3].

In general, inhibition refers to how much of the control response was suppressed.
